Compounds with a hit are over-represented: about 4.1% of the library has one in this group of screens.
MEKK2mut PB1 HTS: signal of MEK5 binding to mutant human MEKK2 PB1 domain. bead flow cytometry, Alexa488-MEK5 binding to MEKK2 mutant. AID 1530. percent response, % at 10 µM. hit rate 0.35% among 290,000; in the data active = percent response above about 24%, passing the limit was not always enough
MEKK2wt PB1 HTS: raises or lowers MEK5 binding to wildtype human MEKK2 PB1 domain. hit rate 1.1% among 290,000. bead flow cytometry, Alexa488-MEK5 binding to MEKK2 WT; actives lie on both sides. Q9Y2U5. binding response (% of control), % at 10 µM. AID 1531; in the data active = binding response below about 67% or above about 130%
MEKK3 PB1 HTS: MEKK3-MEK5 PB1 interaction, increase or decrease. hit rate 1.4% among 290,000. binding response (% of control), % at 10 µM. AID 1529. Q99759. bead-based flow cytometry, Alexa488-MEK5 binding to MEKK3; actives lie on both sides; 0 = blocked by unlabeled MEK5, 100 = vehicle;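 active = binding response more than 3 SD above or below the average of its plate-row segment, actives on both sides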;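 note: Alexa488 bead fluorescence after subtracting the streptavidin-only scavenger bead signal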
Target sequence (Q99759 whole entry, looked up): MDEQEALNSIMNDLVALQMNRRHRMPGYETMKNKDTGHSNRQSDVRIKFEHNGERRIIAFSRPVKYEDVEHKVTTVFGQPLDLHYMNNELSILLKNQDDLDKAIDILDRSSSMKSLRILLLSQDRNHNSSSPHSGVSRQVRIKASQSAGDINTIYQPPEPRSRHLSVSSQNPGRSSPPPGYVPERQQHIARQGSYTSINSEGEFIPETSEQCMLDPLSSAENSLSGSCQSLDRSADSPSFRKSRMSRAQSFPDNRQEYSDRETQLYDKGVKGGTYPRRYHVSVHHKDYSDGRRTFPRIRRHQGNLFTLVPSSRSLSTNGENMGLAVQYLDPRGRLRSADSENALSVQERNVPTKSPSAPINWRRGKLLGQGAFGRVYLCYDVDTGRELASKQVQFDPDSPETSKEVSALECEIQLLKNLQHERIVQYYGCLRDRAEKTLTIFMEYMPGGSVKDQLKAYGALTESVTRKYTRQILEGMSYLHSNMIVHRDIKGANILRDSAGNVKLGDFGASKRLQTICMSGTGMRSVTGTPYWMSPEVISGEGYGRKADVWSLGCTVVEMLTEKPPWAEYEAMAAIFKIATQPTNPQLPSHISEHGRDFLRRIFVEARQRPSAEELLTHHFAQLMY
T cruzi inh: T. cruzi replication inhibition; T. cruzi beta-gal in NIH3T3, luminescence, 90 h; inhibition, % (concentration not given with the values); hit rate 1.4% among 300,000;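 active = mean inhibition across valid replicates above about 55%, limit read from the data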;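 note: signal also drops with host cell toxicity which is not excluded here; 0% = plate median of DMSO wells and 100% = zero luminescence signal; higher percent means less beta-gal luminescence so fewer parasites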
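Test system: β-gal T. cruzi (Tulahuen C4) inside NIH/3T3 cells / Quantity: 5,000 cells/well / Measured by: luminescence from GalScreen with 0.05% NP40, read after 60 min / Medium: DMEM plus 2% FBS / Measure: parasite load inhibition, % / Reagent: Tulahuen C4 trypomastigotes, 5000/well / Schedule: co-culture of at least 90 h after 3 h attachment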
DNA FID counter: fluorescent intercalator displacement, NS3 helicase counter-screen | DNA fluorescent intercalator displacement, fluorescence | inhibition, % at 7.9 µM | hit rate 0.17% among 290,000 | AID 1845; in the data active = inhibition above about 37%;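 note: 0% = vehicle and 100% = reference compound; higher means more ethidium bromide displaced from hairpin DNA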
HCV NS3 hel inh: blocks Hepatitis C virus NS3 helicase unwinding; hit rate 0.56% among 290,000; inhibition, % at 10.9 µM; NS3 helicase DNA unwinding, Cy5 molecular beacon fluorescence;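 active = inhibition above the mean of all tested compounds plus 3 SD, set per campaign, cut at about 35% in these data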;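 note: 0% = DMSO wells and 100% = thioflavine S control wells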
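System: NS3 helicase fragment of HCV / Schedule: 1 h at 25 °C / Control set: DMSO alone as 0% and 110 µM thioflavine S as 100% / Reagent: Cy5/quencher beacon DNA duplex and ATP to start / Technique: Cy5 fluorescence / Replication: singlicate / Evaluation: % inhibition of end-to-start signal ratio versus controls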
Active calls of the source: *.

`CC1C(=O)C(C)C(c2cc(Cl)ccc2O)NC1c1cc(Cl)ccc1O` (configuration not stated) gave MEKK2mut PB1 HTS 5, MEKK2wt PB1 HTS 94, MEKK3 PB1 HTS 102, T cruzi inh 32, DNA FID counter -6 and HCV NS3 hel inh -16.
For CN(C)c1nc(N)ncc1-c1ccc(Oc2ccccc2)cc1 the results were MEKK2mut PB1 HTS 3, MEKK2wt PB1 HTS 104, MEKK3 PB1 HTS 101, T cruzi inh 70*, DNA FID counter 0 and HCV NS3 hel inh -47.
`Cc1ccc(NC(=S)N(CCCN(C)C)Cc2cc3cc4c(cc3[nH]c2=O)OCO4)cc1` gave MEKK2mut PB1 HTS 4, MEKK2wt PB1 HTS 102, MEKK3 PB1 HTS 98, T cruzi inh -18, DNA FID counter 38* and HCV NS3 hel inh -3.
For CNc1ccccc1C(C)(C)c1cc(-c2cccc(Br)c2)no1 the results were MEKK2mut PB1 HTS 0, MEKK2wt PB1 HTS 9.0*, MEKK3 PB1 HTS 99, T cruzi inh 51, DNA FID counter -9 and HCV NS3 hel inh -9.
Screening COc1ccc(CN2CCN(C(=O)CCC(=O)Nc3nnc(C4CCCCC4)s3)CC2)cc1F returned MEKK2mut PB1 HTS -3, MEKK2wt PB1 HTS 103, MEKK3 PB1 HTS 103, T cruzi inh 33, DNA FID counter -41 and HCV NS3 hel inh -14.
For COC(=O)c1sc2ncn(N)c(=O)c2c1C the results were MEKK2mut PB1 HTS 4, MEKK2wt PB1 HTS 95, MEKK3 PB1 HTS 99, T cruzi inh -17, DNA FID counter -7 and HCV NS3 hel inh 6.
Screening COc1cc(OC)cc(C(=O)Nc2ccc(S(=O)(=O)N3CCOCC3)cc2)c1 returned MEKK2mut PB1 HTS 9, MEKK2wt PB1 HTS 108, MEKK3 PB1 HTS 110, T cruzi inh 6, DNA FID counter -15 and HCV NS3 hel inh -8.
Screening O=C(NC1CC(=O)N(c2ccc3c(c2)OCCO3)C1)N1CCC(O)CC1 (configuration not stated) returned T cruzi inh -8.
Screening CC(=O)NC12CC3CC(C1)CC(C(=O)NCc1ccc(C)cc1)(C3)C2 returned MEKK2mut PB1 HTS -5, MEKK2wt PB1 HTS 91, MEKK3 PB1 HTS 92, T cruzi inh 1, DNA FID counter -17 and HCV NS3 hel inh -7.
O=C(NC1CC1)C1CCN(c2ncccn2)CC1 was read as MEKK2mut PB1 HTS 0, MEKK2wt PB1 HTS 101, MEKK3 PB1 HTS 99, T cruzi inh -2, DNA FID counter -2 and HCV NS3 hel inh 3.
Screening CN1CCN(C(c2cccnc2)c2ccc3cccnc3c2O)CC1 (configuration not stated) returned MEKK2mut PB1 HTS 4, MEKK2wt PB1 HTS 106, MEKK3 PB1 HTS 97, T cruzi inh 28, DNA FID counter -10 and HCV NS3 hel inh -5.
For COc1ccc(-c2csc(N(C)C(=O)c3cccs3)n2)cc1 the results were MEKK2mut PB1 HTS 3, MEKK2wt PB1 HTS 103, MEKK3 PB1 HTS 106, T cruzi inh -2, DNA FID counter 5 and HCV NS3 hel inh 0.
Screening COC(=O)c1sc(-c2ccc(C(C)(C)C)cc2)cc1NC(=O)c1ccccc1C(=O)O returned MEKK2mut PB1 HTS -8, MEKK2wt PB1 HTS 95, MEKK3 PB1 HTS 96, T cruzi inh -13, DNA FID counter -23 and HCV NS3 hel inh 0.
Cc1ccccc1C(=O)NC1CCN(CC(=O)Nc2ccc3c(c2)OCCO3)CC1 was read as MEKK2mut PB1 HTS -14, MEKK2wt PB1 HTS 89, MEKK3 PB1 HTS 88, T cruzi inh 3, DNA FID counter 5 and HCV NS3 hel inh -15.
COc1ccc(C2CC(c3cccs3)=NN2S(=O)(=O)c2ccc(C)cc2)cc1 (configuration not stated) was read as MEKK2mut PB1 HTS 11, MEKK2wt PB1 HTS 126, MEKK3 PB1 HTS 118, T cruzi inh 14, DNA FID counter -1 and HCV NS3 hel inh -5.
Cc1nc(-n2[nH]c3c(c2=O)CCCC3)[nH]c(=O)c1Cc1ccccc1 was read as MEKK2mut PB1 HTS 4, MEKK2wt PB1 HTS 104, MEKK3 PB1 HTS 109, T cruzi inh 69*, DNA FID counter -20 and HCV NS3 hel inh 30.
Screening O=C(COC(=O)c1ccc2c(c1[N+](=O)[O-])C(=O)c1ccccc1C2=O)NC1CC1 returned MEKK2mut PB1 HTS 10, MEKK2wt PB1 HTS 104, MEKK3 PB1 HTS 104, T cruzi inh 66*, DNA FID counter 4 and HCV NS3 hel inh 5.
For Cc1cccc(N2CCN(S(=O)(=O)c3cc(-c4cc(C)no4)ccc3C)CC2C)c1 (configuration not stated) the results were MEKK2mut PB1 HTS -4, MEKK2wt PB1 HTS 95, MEKK3 PB1 HTS 98, T cruzi inh 25, DNA FID counter -30 and HCV NS3 hel inh -13.
COC(=O)c1c(NC(=O)CN2CCN(Cc3ccc4c(c3)OCO4)CC2)sc(C)c1C was read as MEKK2mut PB1 HTS 7, MEKK2wt PB1 HTS 125, MEKK3 PB1 HTS 111, T cruzi inh 59*, DNA FID counter 4 and HCV NS3 hel inh -32.
For COC(=O)c1[nH]c2cccc(OC)c2c1NC(=O)CCN1CCSCC1 the results were MEKK2mut PB1 HTS 4, MEKK2wt PB1 HTS 102, MEKK3 PB1 HTS 105, T cruzi inh -2, DNA FID counter -4 and HCV NS3 hel inh 6.
O=C(Cc1ccc(Cl)cc1)Nc1ncc([N+](=O)[O-])s1 was read as MEKK2mut PB1 HTS -3, MEKK2wt PB1 HTS 91, MEKK3 PB1 HTS 95, T cruzi inh 94*, DNA FID counter 13 and HCV NS3 hel inh -1.
O=C(Nc1ccncc1)Nc1cccc(C(F)(F)F)c1 was read as MEKK2mut PB1 HTS -3, MEKK2wt PB1 HTS 101, MEKK3 PB1 HTS 100, T cruzi inh 41, DNA FID counter 12 and HCV NS3 hel inh -16.
Oc1c(CN2CCN(c3ccccn3)CC2)cc(Cl)c2cccnc12 was read as MEKK2mut PB1 HTS 11, MEKK2wt PB1 HTS 104, MEKK3 PB1 HTS 100, T cruzi inh 75*, DNA FID counter -9 and HCV NS3 hel inh -5.
Screening CCN(CC)CC(=O)Nc1ccc([N+](=O)[O-])cc1 returned MEKK2mut PB1 HTS 2, MEKK2wt PB1 HTS 102, MEKK3 PB1 HTS 108, T cruzi inh 9, DNA FID counter 4 and HCV NS3 hel inh 8.
For Cc1nc(Nc2ccc(S(=O)(=O)N3CCCCC3C)cc2)c2nnn(Cc3ccccc3)c2n1 (configuration not stated) the results were MEKK2mut PB1 HTS -3, MEKK2wt PB1 HTS 97, MEKK3 PB1 HTS 99, T cruzi inh 64*, DNA FID counter -19 and HCV NS3 hel inh 3.
`CCc1cccc2sc(N3CCN(C(=O)c4ccc([N+](=O)[O-])o4)CC3)nc12` gave T cruzi inh 64*.
For O=[N+]([O-])c1cc(-c2nnc(C34CC5CC(CC(C5)C3)C4)o2)cc([N+](=O)[O-])c1 the results were T cruzi inh 57*, DNA FID counter 1 and HCV NS3 hel inh 2.

Source: PubChem
